In ChEMBL document CHEMBL1153528, “Modeling of the aryl hydrocarbon receptor (AhR) ligand binding domain and its utility in virtual ligand screening to predict new AhR ligands” (J Med Chem, 2009) one finds fold induction and Activity data, which are given here for 7 compounds.

Common to all, as to type: cell-based
In data set [1] the target is T1, Aryl hydrocarbon receptor (AhR) ligand-binding domain (Mus musculus, UniProt P30561).
T1 sequence (P30561 whole entry): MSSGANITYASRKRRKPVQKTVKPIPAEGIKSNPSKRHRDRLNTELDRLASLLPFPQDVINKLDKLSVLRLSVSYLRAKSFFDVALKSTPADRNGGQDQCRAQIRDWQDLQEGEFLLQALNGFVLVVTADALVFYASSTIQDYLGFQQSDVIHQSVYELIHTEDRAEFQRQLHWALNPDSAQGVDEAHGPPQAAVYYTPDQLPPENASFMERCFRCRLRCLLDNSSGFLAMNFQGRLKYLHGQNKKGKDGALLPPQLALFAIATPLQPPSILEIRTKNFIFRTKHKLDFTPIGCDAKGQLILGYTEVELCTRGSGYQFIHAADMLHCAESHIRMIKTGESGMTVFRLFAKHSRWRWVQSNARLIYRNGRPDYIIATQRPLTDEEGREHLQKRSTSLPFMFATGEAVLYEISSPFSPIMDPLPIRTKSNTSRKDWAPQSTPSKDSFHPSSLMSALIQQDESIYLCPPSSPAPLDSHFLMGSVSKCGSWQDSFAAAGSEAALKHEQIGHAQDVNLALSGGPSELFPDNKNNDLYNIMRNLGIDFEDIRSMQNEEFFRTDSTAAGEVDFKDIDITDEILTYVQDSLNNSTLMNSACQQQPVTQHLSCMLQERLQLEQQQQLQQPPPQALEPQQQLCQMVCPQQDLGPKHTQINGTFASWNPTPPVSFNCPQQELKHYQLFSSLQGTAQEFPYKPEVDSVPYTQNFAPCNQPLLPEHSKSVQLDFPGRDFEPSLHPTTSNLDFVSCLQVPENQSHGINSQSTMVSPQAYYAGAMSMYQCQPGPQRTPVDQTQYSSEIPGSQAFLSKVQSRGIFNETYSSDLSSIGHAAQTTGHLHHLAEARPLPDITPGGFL
In words: Induction of mouse AhR LBD transcriptional activity in mouse hepa1 cells transfected with AhR response element co expressed with XRE after 6 hrs by luciferase reporter gene assay relative to control. The note with it: read-out: FC. The essentials:
(§1)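 Mouse Hepa1 cells carrying an AhRE/XRE-luciferase reporter, grown in DMEM/10% FBS with penicillin/streptomycin under 5% CO2. Test agents from DMSO stocks, final 20 µM, were applied for 6 h and reporter activity then measured. Fold activation was graded: ≥8 very strong, >4 strong, […].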
On the technique in general: Reporter assays use an easily measured gene product as a stand-in for the process of interest.

Data set [2] deals with T2, Aryl hydrocarbon receptor (Mus musculus, UniProt P30561).
T2 sequence (P30561 whole entry): T1 sequence (P30561 whole entry)
In words: Effect on AhR-mediated CYP1A1 activation in mouse Hepa1c1c12 cells at 20 uM after 18 hrs by Western blot analysis. The note with it: in the assay text read “semi-quantitative RT-PCR analysis” for “Western blot analysis”. The essentials: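 Pair of Hepa1c1c7-derived lines: C12 (much reduced AhR) and C12 re-expressing WT AhR. Cells in DMEM/10% FBS with antibiotics under 5% CO2 were given 20 µM for 18 h, vehicle 0.1% DMSO, TCDD 1 nM as reference. Target genes (CYP1A1, NADPH-QO) assessed by semi-quantitative RT-PCR with GAPDH control. AhR shown by blot of 30 µg whole-cell lysate.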

The target in data set [3] is T2, Aryl hydrocarbon receptor. In words: Induction of nuclear translocation of AhR from cytosol in mouse Hepa1 cells at 20 uM after 60 mins using DAPI staining by microscopic analysis. The note with it: hepa1, 1 h. The essentials: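 Hepa1 cells given test agents for 60 min, then fixed. They were immunostained for AhR with FITC-labelled secondary antibody and counterstained with DAPI for nuclei. AhR nuclear localization was imaged by fluorescence microscopy.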

Data set [4] addresses T2, Aryl hydrocarbon receptor. In words: Induction of mouse AhR LBD transcriptional activity in mouse hepa1 cells transfected with AhR response element co expressed with XRE at 20 uM after 6 hrs by luciferase reporter gene assay in presence of 6-hydroxy-7-methoxyflavone. In short, it runs like this:
as §1

Turning to `O=c1cc(-c2ccccc2O)oc2c(O)c(O)ccc12`, the fold induction at 6 h in data set [1] turned out to be 2.8.
Still for that read-out and setting: the figure for `Cc1ccc2oc(-c3ccccc3)c(O)c(=O)c2c1` is 2.5; for `COc1ccc2c(=O)c(-c3ccccc3)coc2c1` it is 2.7.
As for `O=C1CC(c2ccccc2)Oc2cc(O)cc(O)c21` (single isomer, unassigned) [PINOCEMBRIN], in data set [1], the fold induction at 6 h was 8. Moreover, the outcome in data set [2] and in data set [3] was Active.
`Clc1cc2c(cc1Cl)Oc1cc(Cl)c(Cl)cc1O2` [2,3,7,8-TETRACHLORODIBENZO-P-DIOXIN]: the fold induction at 6 h in data set [1] is 21.
The same measure, in the same setting: the figure for `Cc1ccc2oc(-c3ccccc3)cc(=O)c2c1` [6-METHYLFLAVONE] is 4.8.
In the case of `COc1cc(O)c2c(=O)cc(-c3ccccc3)oc2c1` [TECHTOCHRYSIN], the fold induction at 6 h in data set [1] came out at 11.3. Besides, the Activity entry in data set [4] is given as “Not Active”; in data set [2] it was “Active”; in data set [3] it was “Active”.
